High-throughput results as filed in PubChem.
Only some compounds are listed: those with a hit (about 1.5% of all), similar ones and a draw of the others.
RBBP9 inhibitor: human RBBP9 inhibitors, primary screen, biochemical, fluorescence polarization, FP-Rh probe, HTS; Serine hydrolase RBBP9 (Homo sapiens), O75884; recombinant RBBP9; inhibition, % at 7.94 µM; 220,000 compounds, 0.2% hits; AID 1515, 2009;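 active means inhibition above the campaign mean of all tested compounds plus 3 SD, cut at about 14% in these data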;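 further: plate controls were DMSO wells with RBBP9 for no effect and wells lacking RBBP9 protein for full effect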
Target sequence (O75884 whole entry, looked up): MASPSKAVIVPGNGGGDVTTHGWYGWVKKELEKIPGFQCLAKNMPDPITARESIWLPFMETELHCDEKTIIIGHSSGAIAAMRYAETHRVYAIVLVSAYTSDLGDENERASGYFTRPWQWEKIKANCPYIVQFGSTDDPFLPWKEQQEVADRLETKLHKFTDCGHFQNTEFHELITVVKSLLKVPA
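Test system – recombinant human RBBP9 · Input – RBBP9 2.5 µM in dispensing solution, pre-mixing · Medium – Tris buffer pH 8.0, NaCl, Pluronic · Schedule – preincubation 30 min plus labeling 45 min at 25 °C · Measured by – fluorescence polarization · Measure – % inhibition · Controls – DMSO and no-protein wells · Replicates – one well per compound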
PP1 inh: PP1-alpha phosphatase inhibitors, primary screen, counter-screen for PP5 inhibitor project, biochemical, fluorescence, OMFP substrate, single point; AID 2235, 2010; inhibition, % at 6.7 µM; Serine/threonine-protein phosphatase PP1-alpha catalytic subunit (Homo sapiens), P62136; 320,000 compounds, 0.9% hits; purified PP1alpha;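 active means inhibition above the mean inhibition of all tested compounds plus 3 SD, computed separately for each screening campaign, cut at about 15% in these data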
Target sequence (P62136 whole entry, looked up): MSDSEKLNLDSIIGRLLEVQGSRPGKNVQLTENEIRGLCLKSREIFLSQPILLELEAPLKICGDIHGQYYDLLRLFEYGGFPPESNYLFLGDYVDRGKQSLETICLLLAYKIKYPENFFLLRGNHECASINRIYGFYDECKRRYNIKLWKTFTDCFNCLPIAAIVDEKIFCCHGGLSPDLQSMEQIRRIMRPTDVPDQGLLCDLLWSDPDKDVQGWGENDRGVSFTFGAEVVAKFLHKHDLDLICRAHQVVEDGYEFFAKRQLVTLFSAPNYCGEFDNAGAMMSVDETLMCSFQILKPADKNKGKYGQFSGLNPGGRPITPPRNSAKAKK
PP5 primary: PP5 phosphatase inhibitors, primary screen, biochemical, fluorescence; AID 1987, 2009; inhibition, % at 6.7 µM; Serine/threonine-protein phosphatase 5 (Homo sapiens), P53041; purified PP5c, OMFP substrate fluorescence; 320,000 compounds, 0.18% hits;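 active means inhibition above the campaign's mean inhibition across all tested compounds plus 3 SD, cut at about 9.5% in these data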;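 further: 0% = DMSO only and 100% = 100 µM cantharidin control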
PKD1 inh: inhibitors of human PKD1 kinase, biochemical, fluorescence polarization | Serine/threonine-protein kinase D1 (Homo sapiens), Q15139 | PKD1 kinase fluorescence polarization assay | inhibition, % (test concentration not listed) | 200,000 compounds, 0.056% hits | AID 797, 2007; in the data active means inhibition above about 50%
p97 ATPase inh: inhibitors of human p97 ATPase, primary screen, biochemical; Transitional endoplasmic reticulum ATPase (Homo sapiens), P55072; recombinant p97 ATPase, Kinase-Glo ATP luminescence, 3 h; inhibition, % at 8 µM; 220,000 compounds, 0.42% hits; in the data active means inhibition above about 15%;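 further: 0% = DMSO vehicle and 100% = wells lacking enzyme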
Hsp70 act: Hsp70 transcriptional activators, primary screen, cell-based, HeLa, Hsp70 promoter luciferase, luminescence, 10 µM; HeLa Hsp70 promoter luciferase reporter; scaled: vehicle 0, proteasome-inhibitor control 100%; activation, % at 10 µM; 200,000 compounds, 0.04% hits; AID 1203, 2008;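 active means activation above the mean across all tested compounds plus 3 SD, cutoff set per campaign, cut at about 5.5% in these data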;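 further: 100% = MG132 at 30 µM as the positive control and 0% = DMSO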
PP1 confirm: PP1 phosphatase inhibitors, confirmation, biochemical, fluorescence, OMFP substrate, triplicate. shares compounds with PP1 inh. purified PP1alpha. inhibition, % at 6.7 µM. 1,900 compounds, 52% hits. AID 2358, 2010;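 active means mean PP1 inhibition above a set limit taken from the earlier primary screen, cut at about 15% in these data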
PP5 counter: PP5 phosphatase inhibition by PP1 hits, confirmation, counter-screen for PP1 inhibitor project, biochemical, fluorescence, triplicate | shares compounds with PP1 inh | purified PP5c, OMFP fluorescence | inhibition, % at 6.7 µM | 1,900 compounds, 4% hits | AID 2360, 2010;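 active means mean PP5 inhibition over triplicate wells above about 9.5% taken from the earlier PP1 screen, limit read from the data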
* hit, by the source's call; x = no result given.

SMILES | RBBP9 inhibitor | PP1 inh | PP5 primary | PKD1 inh | p97 ATPase inh | Hsp70 act | PP1 confirm | PP5 counter
CC(NS(=O)(=O)OCC(Cl)(Cl)Cl)c1ccc(C(C)(C)C)cc1 (stereo unspecified) | x | 19* | 8 | x | x | x | 2 | 3
C#CCOCCOCCOCCNc1nc(N2CCN(C(=O)CCCCCCCCCCNC(=O)[C@H]([C@@H](C)CC)n3cc(CCCCN=C(N)N)nn3)CC2)nc(N2CCN(C(=O)CCCCCCCCCCNC(=O)[C@H](CCCCN)n3cc(C)nn3)CC2)n1 | x | 70* | 6 | x | x | x | 57* | 2
S=c1[nH]nc(COc2ccccc2)n1/N=C/c1ccc(Br)cc1 | x | 0 | 0 | x | x | x | x | x
C#CCOCCOCCOCCNc1nc(N2CCN(C(=O)CCCCCCCCCCNC(=O)Cn3cc(CCCCCN)nn3)CC2)nc(N2CCN(C(=O)CCCCCCCCCCNC(=O)[C@@H](CCSC)n3cc(CCO)nn3)CC2)n1 | x | 36* | 1 | x | x | x | 41* | 0
O=C(O)CN1C(=O)/C(=C\c2ccc(OC(=O)c3ccco3)cc2)SC1=S | x | 0 | 2 | x | x | x | x | x
CCCCCc1ccc(S(=O)(=O)NCCc2ccncc2)cc1 | -9 | 3 | 5 | 1 | -2 | 0 | x | x
COc1ccc(NC(=O)/C(Cl)=C(/Cl)S(=O)(=O)Cc2ccccc2)cn1 | 2 | x | x | 0 | 14 | 1 | x | x
COc1cc(NC(=O)c2cc(S(=O)(=O)N3CCCCC3)c[nH]2)cc(OC)c1 | x | 18* | -2 | x | x | x | 12 | -4
COc1cc(C2Nc3cccc4cccc(c34)N2)ccc1OC(C)=O | -5 | 3 | 3 | 10 | 10 | 0 | x | x
Cc1ccc(C(=O)NCc2ccccn2)cc1Cl | -1 | -6 | 3 | -4 | 2 | 0 | x | x
O=C(COc1ccccc1)Nc1nnc(-c2ccc3c(c2)CCCC3)o1 | -1 | 26* | 3 | 1 | 4 | 0 | 27* | 2
N#CC1=C(N)Oc2cc(N)ccc2C1c1ccsc1 (stereo unspecified) | 1 | -6 | 1 | 0 | 3 | 0 | x | x
O=c1[nH]c(C2CCCN(S(=O)(=O)c3ccccc3)C2)nc2c1nnn2Cc1ccc2c(c1)OCCO2 (stereo unspecified) | x | 1 | 1 | x | x | x | x | x
CN(CC1CCCO1)S(=O)(=O)c1ccc(C(=O)Nc2nc(-c3ccccn3)cs2)cc1 (stereo unspecified) | -6 | 29* | 1 | -11 | 1 | 0 | 28* | -3
FC(F)(F)c1cc(CCN2CCNC[C@H]2Cc2cccc3ccccc23)cc(C(F)(F)F)c1 | x | 23* | 6 | x | x | x | -2 | 1
CCSc1nccc(-c2nn(-c3ccc(C)cc3)ccc2=O)n1 | 0 | 2 | 3 | -10 | -1 | 1 | x | x
Cc1ccc(Nc2c(-c3ccccn3)nc3cc(C)ccn23)cc1 | 0 | 40* | 5 | -1 | 6 | 0 | 42* | 3
Cc1ccc(S(=O)(=O)Nc2ccc(O)c(Sc3ncn[nH]3)c2)cc1 | -3 | -7 | 3 | 0 | 10 | 0 | x | x
Cc1cc(C)nc(NS(=O)(=O)c2ccc(NC(=O)c3snnc3C)cc2)n1 | x | -2 | -2 | x | x | x | x | x
O=C(COc1ccccc1Cl)NCCCNC(=O)c1cccnc1 | x | 0 | 2 | x | x | x | x | x
Cc1ccccc1CCN(C(=O)Cn1nnc2ccccc21)C(C(=O)NCC1CCCO1)c1nc2ccccc2n1C (stereo unspecified) | -2 | 18* | 1 | 5 | -1 | 0 | 36* | -3
CN(C)CCCN(C(=O)c1cc(-c2cccs2)nc2ccccc12)c1nc2c(F)cccc2s1 | x | 12 | 4 | x | x | x | x | x
CC(C)(CS(=O)(=O)[O-])NC(=O)CC[N+](C)(C)CCO | -7 | 70* | 4 | -4 | 3 | 0 | 56* | -4
Oc1c(CN2CCN(c3ccccc3)CC2)cc(Br)c2cccnc12 | 0 | 29* | 5 | x | 8 | x | 32* | -3
O=C(N/N=C/c1cn(-c2ccccc2)nc1-c1cc2ccccc2o1)c1ccncc1 | -34 | 3 | 3 | 5 | -6 | 0 | x | x
SMILES | RBBP9 inhibitor | PP1 inh | PP5 primary | PKD1 inh | p97 ATPase inh | Hsp70 act | PP1 confirm | PP5 counter
CC(/C=C1\SC(=S)N(CCCC(=O)Nc2ccc(C(=O)O)cc2)C1=O)=C\c1ccccc1 | -7 | 19* | -3 | -9 | 4 | 0 | 11 | -4
O=C(CSc1ccc(-c2ccncc2)nn1)c1ccccc1 | -10 | 21* | 2 | 3 | -6 | 0 | -4 | -7
COc1ccc(-c2oc3c(OC)c(OC)c(OC)c(O)c3c(=O)c2OC)cc1OC | 2 | -2 | 2 | -6 | 3 | 0 | x | x
O=C(NCc1ccccc1)C1c2ccccc2Oc2ccccc21 | -7 | -2 | 0 | -5 | 3 | 0 | x | x
CC(C)(C)C(=O)N1N=C(c2ccc(NS(C)(=O)=O)cc2)CC1c1cccs1 (stereo unspecified) | -10 | 23* | 8 | -4 | -2 | 0 | -1 | -2
Cc1ccc(S(=O)(=O)c2c(N)n(/N=C/c3ccco3)c3nc4ccccc4nc23)cc1 | -3 | 1 | 1 | -3 | -1 | 2 | x | x
CS(=O)(=O)Nc1ccc(C2=NN(C(=O)CCCC(=O)O)C(c3cccs3)C2)cc1 (stereo unspecified) | x | 0 | -1 | x | x | x | x | x
c1ccc(CNc2nc(-c3ccccn3)nc3ccccc23)cc1 | x | 39* | 0 | x | x | x | 40* | 1
CCOC(=O)c1c(NC(=O)CSc2nnc3c(n2)[nH]c2ccccc23)sc2c1CCN(C)C2 | -8 | 18* | 0 | -1 | 2 | 0 | 11 | -1
Cc1ccc(OC(=O)C2CCN(C(=O)c3ccccc3C)CC2)c(Br)c1 | x | 3 | 1 | x | x | x | x | x
Cc1nnc(SCc2ccc(F)cc2Cl)s1 | -3 | 0 | 2 | -10 | -3 | 2 | x | x
Cc1cccc2cc(C#N)c(SCC(=O)N3CC(=O)Nc4ccccc43)nc12 | -9 | 10 | -1 | 0 | 8 | 1 | x | x
c1ccc(-c2n[nH]c(-c3ccccn3)n2)cc1 | -6 | -5 | 3 | 0 | 0 | 0 | x | x
CCC1(c2ccc(F)cc2)NC(=O)N(CC(=O)Nc2cccc(S(=O)(=O)N3CCCCC3)c2)C1=O (stereo unspecified) | x | 1 | 5 | x | x | x | x | x
C#CCOCCOCCOCCNc1nc(N2CCN(C(=O)CCCCCCCCCCNC(=O)Cn3cc(CCCCCN)nn3)CC2)nc(N2CCN(C(=O)CCCCCCCCCCNC(=O)[C@H]([C@@H](C)CC)n3cc(CCCCN=C(N)N)nn3)CC2)n1 | x | 70* | 3 | x | x | x | 55* | 1
O=C(O)c1ccccc1-c1nc(-c2ccccc2)c(-c2ccccc2)[nH]1 | -7 | -1 | 3 | -8 | 1 | 0 | x | x
O=C(CSc1nnc2c(n1)[nH]c1ccccc12)NCc1ccccc1F | x | 23* | 1 | x | x | x | -2 | -6
O=C(Nc1nccs1)c1ccc(-c2ccc([N+](=O)[O-])cc2)o1 | -7 | 18* | -1 | -2 | -3 | 0 | 23* | -1
